Results as given in ChEMBL document CHEMBL5678805, “Intermittent administration of MEK inhibitor GDC-0973 plus PI3K inhibitor GDC-0941 triggers robust apoptosis and tumor growth inhibition” (Cancer Res, 2012).
Activity calls are given as the source filed them. The calls are words filed in the database; no cut-off is given here.

Columns and labels:
[1] = target: RAC-alpha serine/threonine-protein kinase (Homo sapiens, UniProt P31749); experiment: Inhibition of Akt1 (unknown origin)
[2] = target: Serine/threonine-protein kinase B-raf (Homo sapiens, UniProt P15056); experiment: Inhibition of BRAF (unknown origin)
[3] = target: Cyclin-dependent kinase 2/cyclin E1 (Homo sapiens, UniProt P24941); experiment: Inhibition of CDK2/cyclinE (unknown origin); format: protein-complex assay
Focal adhesion kinase 1 = Focal adhesion kinase 1 (Homo sapiens, UniProt Q05397); experiment: Inhibition of FAK (unknown origin)
[4] = target: Receptor-type tyrosine-protein kinase FLT3 (Homo sapiens, UniProt P36888); experiment: Inhibition of Flt3 (unknown origin)
[5] = target: Homeodomain-interacting protein kinase 1 (Homo sapiens, UniProt Q86Z02); experiment: Inhibition of HIPK1 (unknown origin)
Chain of Homeodomain-interacting protein kinase 1 (Q86Z02 whole entry): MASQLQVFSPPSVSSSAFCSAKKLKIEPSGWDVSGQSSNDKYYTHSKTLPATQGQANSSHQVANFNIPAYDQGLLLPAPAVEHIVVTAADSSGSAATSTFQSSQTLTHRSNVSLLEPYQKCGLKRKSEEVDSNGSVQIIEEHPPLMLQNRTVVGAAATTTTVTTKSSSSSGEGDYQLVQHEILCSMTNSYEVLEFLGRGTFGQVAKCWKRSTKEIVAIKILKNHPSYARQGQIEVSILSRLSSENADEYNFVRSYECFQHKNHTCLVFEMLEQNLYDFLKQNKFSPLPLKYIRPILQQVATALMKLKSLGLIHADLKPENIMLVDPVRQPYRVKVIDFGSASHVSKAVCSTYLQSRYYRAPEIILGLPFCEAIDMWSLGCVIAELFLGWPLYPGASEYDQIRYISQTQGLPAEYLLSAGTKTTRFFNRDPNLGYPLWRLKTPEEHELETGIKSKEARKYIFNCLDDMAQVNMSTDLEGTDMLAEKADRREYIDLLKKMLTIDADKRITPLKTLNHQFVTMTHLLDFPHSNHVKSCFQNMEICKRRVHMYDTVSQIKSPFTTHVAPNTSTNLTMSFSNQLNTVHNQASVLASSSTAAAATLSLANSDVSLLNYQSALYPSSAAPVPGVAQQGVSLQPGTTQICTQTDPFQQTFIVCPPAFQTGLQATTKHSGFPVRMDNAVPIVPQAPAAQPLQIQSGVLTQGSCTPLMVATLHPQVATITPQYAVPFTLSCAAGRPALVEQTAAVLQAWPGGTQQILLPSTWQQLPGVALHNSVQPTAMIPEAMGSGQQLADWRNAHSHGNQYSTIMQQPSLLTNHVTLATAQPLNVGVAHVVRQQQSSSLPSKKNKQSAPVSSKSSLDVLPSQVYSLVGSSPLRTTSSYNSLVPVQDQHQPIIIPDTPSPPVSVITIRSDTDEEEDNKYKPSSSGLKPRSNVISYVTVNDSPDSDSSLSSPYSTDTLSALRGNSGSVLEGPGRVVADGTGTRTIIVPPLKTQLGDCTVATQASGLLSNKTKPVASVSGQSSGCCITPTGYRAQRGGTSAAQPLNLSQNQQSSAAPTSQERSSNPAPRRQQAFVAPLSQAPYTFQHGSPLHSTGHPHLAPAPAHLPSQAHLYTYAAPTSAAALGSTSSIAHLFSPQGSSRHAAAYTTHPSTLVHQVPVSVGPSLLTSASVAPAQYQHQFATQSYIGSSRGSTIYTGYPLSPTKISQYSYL

[6] = target: Inhibitor of nuclear factor kappa-B kinase subunit alpha (Homo sapiens, UniProt O15111); experiment: Inhibition of IKKa (unknown origin)
Insulin receptor = Insulin receptor (Homo sapiens, UniProt P06213); experiment: Inhibition of insulin receptor (unknown origin)
Chain of Insulin receptor (P06213 28-758 limits assumed): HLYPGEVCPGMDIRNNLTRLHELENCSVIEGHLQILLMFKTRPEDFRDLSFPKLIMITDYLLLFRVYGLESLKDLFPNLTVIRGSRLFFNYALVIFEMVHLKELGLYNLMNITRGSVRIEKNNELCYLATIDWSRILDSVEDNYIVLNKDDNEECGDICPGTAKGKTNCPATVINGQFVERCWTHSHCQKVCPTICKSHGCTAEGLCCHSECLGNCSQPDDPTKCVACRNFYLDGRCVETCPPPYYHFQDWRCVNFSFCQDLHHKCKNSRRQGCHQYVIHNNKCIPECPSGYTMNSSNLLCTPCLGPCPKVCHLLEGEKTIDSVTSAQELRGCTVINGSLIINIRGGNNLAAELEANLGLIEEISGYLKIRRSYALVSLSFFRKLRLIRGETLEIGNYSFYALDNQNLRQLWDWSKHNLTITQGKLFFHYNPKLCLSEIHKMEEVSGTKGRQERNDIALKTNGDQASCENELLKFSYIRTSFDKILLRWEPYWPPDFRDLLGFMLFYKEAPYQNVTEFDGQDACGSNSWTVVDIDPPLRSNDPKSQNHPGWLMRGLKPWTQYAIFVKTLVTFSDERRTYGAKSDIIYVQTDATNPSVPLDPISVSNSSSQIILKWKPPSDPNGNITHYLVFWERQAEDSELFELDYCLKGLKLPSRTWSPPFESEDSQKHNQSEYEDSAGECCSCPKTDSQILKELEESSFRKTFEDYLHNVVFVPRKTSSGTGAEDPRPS
Chain of Insulin receptor (P06213 763-1382 limits assumed): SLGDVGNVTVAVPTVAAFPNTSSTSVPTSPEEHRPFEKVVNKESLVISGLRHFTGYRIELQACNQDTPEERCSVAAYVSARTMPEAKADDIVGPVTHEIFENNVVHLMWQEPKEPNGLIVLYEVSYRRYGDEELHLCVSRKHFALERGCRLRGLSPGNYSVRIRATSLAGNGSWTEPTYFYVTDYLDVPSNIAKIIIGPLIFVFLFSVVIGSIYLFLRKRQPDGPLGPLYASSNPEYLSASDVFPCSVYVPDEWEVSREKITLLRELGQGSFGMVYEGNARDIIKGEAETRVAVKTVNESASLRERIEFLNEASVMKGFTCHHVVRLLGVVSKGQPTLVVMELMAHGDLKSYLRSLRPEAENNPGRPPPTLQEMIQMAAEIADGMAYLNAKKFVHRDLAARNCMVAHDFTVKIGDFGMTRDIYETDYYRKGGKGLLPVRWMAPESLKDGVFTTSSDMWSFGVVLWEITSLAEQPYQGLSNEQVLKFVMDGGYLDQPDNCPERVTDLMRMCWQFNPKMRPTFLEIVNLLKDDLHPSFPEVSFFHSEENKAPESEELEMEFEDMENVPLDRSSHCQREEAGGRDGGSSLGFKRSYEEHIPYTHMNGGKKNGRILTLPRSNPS

[7] = target: Vascular endothelial growth factor receptor 2 (Homo sapiens, UniProt P35968); experiment: Inhibition of KDR (unknown origin)
[8] = target: Tyrosine-protein kinase Lck (Homo sapiens, UniProt P06239); experiment: Inhibition of Lck (unknown origin)
[9] = target: Tyrosine-protein kinase Lyn (Homo sapiens, UniProt P07948); experiment: Inhibition of Lyn (unknown origin)
[10] = target: Dual specificity mitogen-activated protein kinase kinase 4 (Homo sapiens, UniProt P45985); experiment: Inhibition of MKK4 (unknown origin)
Chain of Dual specificity mitogen-activated protein kinase kinase 4 (P45985 whole entry): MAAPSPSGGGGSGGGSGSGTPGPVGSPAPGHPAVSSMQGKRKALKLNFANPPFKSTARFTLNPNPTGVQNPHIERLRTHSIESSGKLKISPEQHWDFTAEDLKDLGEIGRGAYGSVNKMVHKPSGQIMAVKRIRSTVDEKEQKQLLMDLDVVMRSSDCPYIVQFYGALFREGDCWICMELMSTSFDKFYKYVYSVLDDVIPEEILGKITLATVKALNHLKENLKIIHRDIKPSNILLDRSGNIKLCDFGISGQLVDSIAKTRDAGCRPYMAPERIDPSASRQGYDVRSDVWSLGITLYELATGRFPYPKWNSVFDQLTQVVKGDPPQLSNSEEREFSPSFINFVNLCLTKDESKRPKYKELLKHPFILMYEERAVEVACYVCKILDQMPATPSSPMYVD

[11] = target: Platelet-derived growth factor receptor alpha (Homo sapiens, UniProt P16234); experiment: Inhibition of PDGFRalpha (unknown origin)
[12] = target: Phosphatidylinositol 4,5-bisphosphate 3-kinase catalytic subunit beta isoform (Homo sapiens, UniProt P42338); experiment: Inhibition of PI3Kbeta (unknown origin)
[13] = target: Phosphatidylinositol 4,5-bisphosphate 3-kinase catalytic subunit gamma isoform (Homo sapiens, UniProt P48736); experiment: Inhibition of PI3Kgamma (unknown origin)
[14] = target: Protein kinase C gamma type (Homo sapiens, UniProt P05129); experiment: Inhibition of PKCg (unknown origin)
[15] = target: Macrophage-stimulating protein receptor (Homo sapiens, UniProt Q04912); experiment: Inhibition of RON (unknown origin)
Chain of Macrophage-stimulating protein receptor (Q04912 25-304 limits assumed): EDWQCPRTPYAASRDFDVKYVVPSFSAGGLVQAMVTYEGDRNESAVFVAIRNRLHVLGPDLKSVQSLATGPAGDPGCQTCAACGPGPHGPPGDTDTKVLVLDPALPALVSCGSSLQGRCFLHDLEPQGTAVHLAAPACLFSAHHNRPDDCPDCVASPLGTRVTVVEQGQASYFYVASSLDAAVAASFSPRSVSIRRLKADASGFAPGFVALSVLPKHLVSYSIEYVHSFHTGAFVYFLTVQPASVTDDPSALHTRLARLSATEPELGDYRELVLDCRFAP
Chain of Macrophage-stimulating protein receptor (Q04912 310-1400 limits assumed): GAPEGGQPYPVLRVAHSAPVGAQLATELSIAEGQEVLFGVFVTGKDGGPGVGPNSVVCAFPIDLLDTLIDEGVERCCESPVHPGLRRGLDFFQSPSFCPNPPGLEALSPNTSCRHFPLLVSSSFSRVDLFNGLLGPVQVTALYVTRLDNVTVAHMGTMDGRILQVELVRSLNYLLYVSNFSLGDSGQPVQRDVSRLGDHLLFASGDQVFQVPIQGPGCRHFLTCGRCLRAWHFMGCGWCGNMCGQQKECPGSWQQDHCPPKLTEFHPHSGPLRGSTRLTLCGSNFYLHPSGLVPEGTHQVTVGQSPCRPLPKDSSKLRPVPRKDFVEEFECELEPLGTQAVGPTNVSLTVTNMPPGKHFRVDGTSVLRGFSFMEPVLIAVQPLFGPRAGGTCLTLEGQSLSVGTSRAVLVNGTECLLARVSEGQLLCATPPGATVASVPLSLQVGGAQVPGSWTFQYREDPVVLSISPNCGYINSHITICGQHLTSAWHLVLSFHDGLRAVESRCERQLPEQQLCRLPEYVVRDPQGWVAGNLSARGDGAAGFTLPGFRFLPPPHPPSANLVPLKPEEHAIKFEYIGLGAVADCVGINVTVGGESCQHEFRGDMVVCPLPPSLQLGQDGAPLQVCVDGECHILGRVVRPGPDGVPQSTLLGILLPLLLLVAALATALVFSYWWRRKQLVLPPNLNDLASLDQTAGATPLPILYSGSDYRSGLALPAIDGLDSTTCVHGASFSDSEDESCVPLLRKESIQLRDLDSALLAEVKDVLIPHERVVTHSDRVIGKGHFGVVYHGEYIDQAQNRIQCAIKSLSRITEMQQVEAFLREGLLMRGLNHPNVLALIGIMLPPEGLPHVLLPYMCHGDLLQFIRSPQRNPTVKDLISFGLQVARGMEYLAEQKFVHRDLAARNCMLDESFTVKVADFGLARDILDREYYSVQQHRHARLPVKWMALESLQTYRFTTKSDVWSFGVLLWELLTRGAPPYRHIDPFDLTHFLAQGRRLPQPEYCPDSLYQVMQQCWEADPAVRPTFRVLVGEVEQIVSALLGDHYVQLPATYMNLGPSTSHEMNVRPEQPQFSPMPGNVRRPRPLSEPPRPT

[16] = target: Ribosomal protein S6 kinase alpha-1 (Homo sapiens, UniProt Q15418); experiment: Inhibition of Rsk1 (unknown origin)
HCT-116 = experiment: Antitumor activity against human HCT-116 cells harboring KRAS G13D/PIK3CA […]/CTNNB1 S45del/CDKN2A G23fs mutant xenografted in mouse assessed as tumor growth inhibition at 2.5 mg/kg, po; format: functional; settings: read-out: TGI
Outline: (§1)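 Single-agent dose ranging in human tumor xenograft mice at 2.5, 5 or 10 mg/kg oral. Tumor volume was measured by caliper as (L×W×W)/2. %TGI = 100×[1 − AUC(treatment/d)/AUC(vehicle/d)] from the fitted growth curve per dose group, relative to vehicle.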

FaDu = experiment: Antitumor activity against human FaDu cells harboring SMAD4 del/TP53 R248L/CDKN2A mutant xenografted in mouse assessed as tumor growth inhibition at 5 mg/kg, po; format: functional; settings: read-out: TGI; outline: as §1
[17] = Antitumor activity against human A2058-X1 cells harboring BRAF V600E/PTEN L112Q/V175/TP53 V274F mutant xenografted in mouse assessed as tumor growth inhibition at 5 mg/kg, po; format: functional; settings: A2058-X1, read-out: TGI; outline: as §1
Calu-6 = experiment: Antitumor activity against human Calu-6 cells harboring KRAS Q61K and TP53 R196 mutant xenografted in mouse assessed as tumor growth inhibition at 2.5 mg/kg, po; format: functional; settings: read-out: TGI; outline: as §1
NCI-H2122 = experiment: Antitumor activity against human NCI-H2122 cells harboring KRAS […]/LKB1 P281/TP53Q61L/C176Fl/CDKN2A mutant xenografted in mouse assessed as tumor growth inhibition at 5 mg/kg, po; format: functional; settings: read-out: TGI
Outline: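 NCI-H2122 (KRAS G12C) NSCLC xenografts in mice were dosed orally once daily for 21 consecutive days. Tumor volume was measured with calipers as (L×W×W)/2, and body weight was tracked. %TGI was derived from the area under the fitted growth curve per day versus vehicle. Group means with SEM were reported.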

NCI-H460 = experiment: Antitumor activity against human NCI-H460 cells harboring KRAS Q61H/PIK3CA E545K/LKB1 Q37/CDKN2A mutant xenografted in mouse assessed as tumor growth inhibition at 10 mg/kg, po; format: functional; settings: read-out: TGI
Outline: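 Human tumor xenografts in mice were dosed orally at the indicated mg/kg. Tumor volume was measured with calipers as (L×W×W)/2. %TGI = 100 × [1 − (AUC treatment/d)/(AUC vehicle/d)], using the area under the fitted tumor-growth curve per day for each dose group relative to vehicle.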

A2058 [18] = experiment: Antiproliferative activity against human A2058 cells harboring BRAF V600E mutant assessed as reduction in cell viability incubated for 96 hrs in presence of 4-(2-(1H-indazol-4-yl)-6-((4-(methylsulfonyl)piperazin-1-yl)methyl)thieno[3,2-d]pyrimidin-4-yl)morpholine; format: functional, cell-based
Hs-578T = experiment: Antiproliferative activity against human Hs-578T cells assessed as reduction in cell viability incubated for 96 hrs in presence of 4-(2-(1H-indazol-4-yl)-6-((4-(methylsulfonyl)piperazin-1-yl)methyl)thieno[3,2-d]pyrimidin-4-yl)morpholine; format: functional, cell-based
G-361 = experiment: Antiproliferative activity against human G361 cells assessed reduction in cell viability incubated for 4 days in presence of 4-(2-(1H-indazol-4-yl)-6-((4-(methylsulfonyl)piperazin-1-yl)methyl)thieno[3,2-d]pyrimidin-4-yl)morpholine by celltiter-glo assay; format: functional; settings: time 4 day
Outline: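 4-day CellTiter-Glo viability read-out on melanoma lines, cells exposed to increasing concentrations of each inhibitor alone and in combination.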

A2058 [19] = experiment: Inhibition of PI3K/MEK signaling pathway in human A2058 cells assessed as decrease in AKT phosphorylation by incubated for 24 hrs by Western blot analysis; format: cell-based
888-mel [20] = experiment: (§2) Inhibition of S6 phosphorylation in human 888-mel cells preincubated with compound for 24 hrs followed by compound washout and measured after 2 hrs in presence of 4-(2-(1H-indazol-4-yl)-6-((4-(methylsulfonyl)piperazin-1-yl)methyl)thieno[3,2-d]pyrimidin-4-yl)morpholine by immunoblotting analysis; format: cell-based
888-mel [21] = experiment: as §2, with “Induction” for “Inhibition”, “apoptosis” for “S6 phosphorylation”, “cells assessed as increase in cleaved PARP level” for “cells”; format: functional, cell-based
Outline: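 The medium was then exchanged to remove compound. Lysates were prepared 2 and 24 h after washout and immunoblotted for cleaved PARP, p-AKT and p-ERK using HRP secondary antibody and ECL.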

A2058 [22] = experiment: Antitumor activity against human A2058 cells harboring BRAF V600E/PTEN deletion mutant xenografted in mouse assessed as decrease in tumor volume at 10 mg/kg, po administered once weekly for 21 days in presence of GDC-0980 by digital calipers analysis; format: functional, organism-based; settings: time 21.0 day

IC50 [1]: > 10 µM
IC50 [2]: > 10 µM
IC50 [3]: > 10 µM
IC50 (Focal adhesion kinase 1): > 10 µM
IC50 [4]: > 10 µM
IC50 [5]: > 10 µM
IC50 [6]: > 10 µM
IC50 (Insulin receptor): > 10 µM
IC50 [7]: > 10 µM
IC50 [8]: > 10 µM
IC50 [9]: > 10 µM
IC50 [10]: > 10 µM
IC50 [11]: > 10 µM
IC50 [12]: > 10 µM
IC50 [13]: > 10 µM
IC50 [14]: > 10 µM
IC50 [15]: > 10 µM
IC50 [16]: > 10 µM
Structure (SMILES): O=C(c1ccc(F)c(F)c1Nc1ccc(I)cc1F)N1CC(O)([C@@H]2CCCCN2)C1 [COBIMETINIB]
inhibition in vivo at 2.5 mg/kg (HCT-116): 34%
inhibition in vivo at 5 mg/kg (FaDu): 94%
inhibition in vivo at 5 mg/kg [17]: 45%
inhibition in vivo at 2.5 mg/kg (Calu-6): 27.5%
inhibition in vivo at 5 mg/kg (NCI-H2122): 49%
inhibition in vivo at 10 mg/kg (NCI-H460): 9%
Activity (A2058 [18]): inactive
Activity (Hs-578T): inactive
Activity (G-361): 60%
inhibition (A2058 [19]): Active
inhibition (888-mel [20]): Active
Activity (888-mel [21]): inactive
Activity (A2058 [22]): Active
